Results on one molecule are retold here after ChEMBL document CHEMBL4049423, “Discovery of Novel 1,4-Diacylpiperazines as Selective and Cell-Active eIF4A3 Inhibitors” (J Med Chem, 2017).

Bounds are passed on as bounds.

In experiment [1] the target is U5 small nuclear ribonucleoprotein 200 kDa helicase (Homo sapiens, UniProt O75643). The experiment can be described thus: Inhibition of human recombinant full-length His-tagged BRR2 RNA dependent ATPase activity expressed in baculovirus infected Sf9 insect cells using single stranded poly(U) RNA as substrate after 30 mins by ADP-Glo luminescence assay. In outline: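 BRR2 was Ni-NTA and gel-filtration purified and used at 6.25 nM. Substrates were 20 μM ATP and 2.5 μg/mL poly(U), both at Km. Buffer: 20 mM Tris-HCl pH 7.5, 2.5 mM MgCl2, 100 mM KCl, 1 mM DTT, 0.01% Tween20. Started with enzyme and incubated 30 min at room temperature, with ADP-Glo luminescence read-out.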
For orientation: ADP-Glo first removes unused ATP, then detects ADP through luciferase.

Experiment [2] concerns the target T1, Eukaryotic initiation factor 4A-III (Homo sapiens, UniProt P38919). Kind of experiment: Inhibition of eIF4A3 (unknown origin) expressed in HEK293T cells assessed as NMD suppression at 3 uM after 6 hrs by luciferase reporter gene assay relative to control. Format: cell-based. In outline: (§1)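 HEK293T cells were co-transfected (Lipofectamine LTX) with the pGL4.12 SV40-Luc2CP-BGG NMD reporter and a pRL-TK renilla control. After 24 h of transfection, cells were treated with compound for 6 h. Firefly/renilla luciferase ratio was measured by dual-luciferase assay and normalized to DMSO-treated cells, n = 2.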
(In general: Reporter assays use an easily measured gene product as a stand-in for the process of interest.)

In experiment [3] the target is T1, Eukaryotic initiation factor 4A-III. Kind of experiment: Inhibition of MLN51-induced full-length human recombinant His6-tagged eIF4A3 RNA dependent ATPase activity expressed in Escherichia coli BL21(DE3) using single stranded poly(U) RNA as substrate after 30 mins by ADP-Glo luminescence assay. In outline:
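ADP-Glo luminescence read-out with 150 nM eIF4A3 plus an equimolar amount of MLN51. Substrates were 35 μM ATP and 1.5 μg/mL poly(U), both at Km. Buffer: 20 mM Tris-HCl pH 7.5, 2.5 mM MgCl2, 100 mM KCl, 1 mM DTT, 0.01% Tween20. Enzyme was added last to start the reaction, then incubated 30 min at room temperature. No-enzyme wells were taken as 100% inhibition and the complete reaction as 0%.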

The target in experiment [4] is Eukaryotic initiation factor 4A-I (Homo sapiens, UniProt P60842). Kind of experiment: Inhibition of eIF4G-induced full-length human recombinant His6-tagged eIF4A1 RNA dependent ATPase activity expressed in Escherichia coli BL21(DE3) using single stranded poly(U) RNA as substrate after 40 mins by ADP-Glo luminescence assay. In outline:
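100 nM eIF4A1 with equimolar eIF4B and eIF4G, 35 μM ATP and 1.5 μg/mL poly(U), both at Km. Buffer: Tris-HCl pH 7.5, MgCl2, KCl, DTT, Tween20. The reaction was started with enzyme and run 40 min at room temperature, with ADP read by ADP-Glo luminescence. No-enzyme wells were set as 100% inhibition.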

Experiment [5] has as its target T1, Eukaryotic initiation factor 4A-III. The experiment can be described thus: Binding affinity to full-length human recombinant His6-tagged eIF4A3 expressed in Escherichia coli BL21(DE3) assessed as association rate constant by surface plasmon resonance assay. In outline: (§2)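 eIF4A3 amine-coupled to a CM7 sensor chip (5000–10 000 RU) in HBS-P+ with 1 mM DTT. Binding was run at 25 °C in 20 mM Tris-HCl pH 8.0, 150 mM NaCl, 0.2 mM TCEP, 0.02% P20 and 1–2% DMSO. Compound series of 6–12 concentrations were injected for 60–120 s at 50 μL/min, with dissociation followed for 120–1200 s. Sensorgrams were double-referenced and globally fitted to a 1:1 model.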
(SPR reads the build-up and loss of mass on a sensor chip optically.)

The target is the same in experiment [6]. The experiment can be described thus: Binding affinity to full-length human recombinant His6-tagged eIF4A3 expressed in Escherichia coli BL21(DE3) assessed as dissociation half life by surface plasmon resonance assay. In outline:
as §2

The target of experiment [7] is Eukaryotic initiation factor 4A-II (Homo sapiens, UniProt Q14240). Kind of experiment: Inhibition of eIF4G-induced human recombinant His6-tagged eIF4A2 RNA dependent ATPase activity using single stranded poly(U) RNA as substrate after 40 mins by ADP-Glo luminescence assay. In outline:
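eIF4A2 was a purchased His-tagged human protein, used at 100 nM with equimolar eIF4B and eIF4G. Substrates were 20 μM ATP and 3.0 μg/mL poly(U), both at Km. The reaction was started with enzyme in Tris-HCl pH 7.5/MgCl2/KCl/DTT/Tween20 buffer and run 40 min at room temperature. ADP-Glo read-out, with the no-enzyme control set as 100% inhibition.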

The target of experiment [8] is T1, Eukaryotic initiation factor 4A-III. The experiment can be described thus: Binding affinity to full-length human recombinant His6-tagged eIF4A3 expressed in Escherichia coli BL21(DE3) by surface plasmon resonance assay. In outline:
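eIF4A3 immobilized on CM7 chip by amine coupling (5000–10 000 RU) in HBS-P+ with 1 mM DTT. Binding run at 25 °C in 20 mM Tris-HCl pH 8.0, 150 mM NaCl, 0.2 mM TCEP, 0.02% P20, 1−2% DMSO. Compound injected at 6−12 concentrations for 60−120 s at 50 μL/min, dissociation followed 120−1200 s. Sensorgrams double-referenced, globally fitted to 1:1 model.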

Experiment [9] has the same target. The experiment can be described thus: Binding affinity to full-length human recombinant His6-tagged eIF4A3 expressed in Escherichia coli BL21(DE3) assessed as dissociation rate constant by surface plasmon resonance assay. In outline:
as §2

Experiment [10] shares this target. The experiment can be described thus: Inhibition of eIF4A3 (unknown origin) expressed in HEK293T cells assessed as NMD suppression at 10 uM after 6 hrs by luciferase reporter gene assay relative to control. Format: cell-based. In outline:
as §1

In experiment [11] the target is T2, ATP-dependent RNA helicase DHX29 (Homo sapiens, UniProt Q7Z478).
T2 sequence (Q7Z478 whole entry): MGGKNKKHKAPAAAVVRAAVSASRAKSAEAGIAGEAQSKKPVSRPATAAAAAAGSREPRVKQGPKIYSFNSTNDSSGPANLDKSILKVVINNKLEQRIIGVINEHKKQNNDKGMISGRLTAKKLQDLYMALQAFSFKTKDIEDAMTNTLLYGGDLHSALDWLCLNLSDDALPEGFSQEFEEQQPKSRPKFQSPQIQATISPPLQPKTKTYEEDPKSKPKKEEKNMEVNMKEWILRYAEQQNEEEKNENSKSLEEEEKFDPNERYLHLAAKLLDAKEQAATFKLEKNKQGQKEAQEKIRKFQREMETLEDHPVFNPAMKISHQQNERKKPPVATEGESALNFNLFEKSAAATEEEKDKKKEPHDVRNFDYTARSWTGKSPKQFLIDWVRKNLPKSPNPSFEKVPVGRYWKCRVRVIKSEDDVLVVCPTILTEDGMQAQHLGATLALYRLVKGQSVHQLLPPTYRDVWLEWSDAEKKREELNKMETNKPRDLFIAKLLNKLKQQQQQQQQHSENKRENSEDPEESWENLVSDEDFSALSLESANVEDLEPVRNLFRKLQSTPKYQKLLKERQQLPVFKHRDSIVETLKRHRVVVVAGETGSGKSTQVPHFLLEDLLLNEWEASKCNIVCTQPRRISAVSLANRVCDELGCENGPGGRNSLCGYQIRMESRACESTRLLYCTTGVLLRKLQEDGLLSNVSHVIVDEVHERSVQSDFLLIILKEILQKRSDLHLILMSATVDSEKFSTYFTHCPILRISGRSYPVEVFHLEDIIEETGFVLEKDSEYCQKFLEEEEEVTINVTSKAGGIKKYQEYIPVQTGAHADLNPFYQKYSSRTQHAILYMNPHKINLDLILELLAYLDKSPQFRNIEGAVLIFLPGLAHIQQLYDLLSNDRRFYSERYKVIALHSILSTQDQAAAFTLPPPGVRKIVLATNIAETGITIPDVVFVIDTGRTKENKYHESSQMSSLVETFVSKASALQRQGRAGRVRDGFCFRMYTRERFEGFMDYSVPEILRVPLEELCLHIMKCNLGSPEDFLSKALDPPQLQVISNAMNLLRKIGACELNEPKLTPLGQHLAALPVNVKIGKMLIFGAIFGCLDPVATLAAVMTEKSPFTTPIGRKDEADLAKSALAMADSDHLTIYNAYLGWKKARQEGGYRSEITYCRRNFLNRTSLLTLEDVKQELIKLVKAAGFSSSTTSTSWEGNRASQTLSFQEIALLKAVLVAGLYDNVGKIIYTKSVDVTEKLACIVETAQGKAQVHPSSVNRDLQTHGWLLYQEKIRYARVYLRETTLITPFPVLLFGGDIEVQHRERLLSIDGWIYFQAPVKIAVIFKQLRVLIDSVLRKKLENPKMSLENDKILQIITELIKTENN
The experiment can be described thus: Inhibition of human recombinant full-length FLAG-His-tagged DHX29 RNA dependent ATPase activity expressed in baculovirus infected Sf9 insect cells using single stranded poly(U) RNA as substrate after 30 mins by ADP-Glo luminescence assay. In outline: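 DHX29 was Ni-NTA and Superdex 200 purified and used at 6.4 nM. Substrates were 30 μM ATP and 1.8 μg/mL poly(U), both at Km. Run in pH 7.5 Tris/MgCl2/KCl/DTT/Tween20 buffer, started with enzyme, 30 min at room temperature. ADP detected by ADP-Glo luminescence, with no-enzyme wells as 100% inhibition.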

T1 sequence (P38919 whole entry): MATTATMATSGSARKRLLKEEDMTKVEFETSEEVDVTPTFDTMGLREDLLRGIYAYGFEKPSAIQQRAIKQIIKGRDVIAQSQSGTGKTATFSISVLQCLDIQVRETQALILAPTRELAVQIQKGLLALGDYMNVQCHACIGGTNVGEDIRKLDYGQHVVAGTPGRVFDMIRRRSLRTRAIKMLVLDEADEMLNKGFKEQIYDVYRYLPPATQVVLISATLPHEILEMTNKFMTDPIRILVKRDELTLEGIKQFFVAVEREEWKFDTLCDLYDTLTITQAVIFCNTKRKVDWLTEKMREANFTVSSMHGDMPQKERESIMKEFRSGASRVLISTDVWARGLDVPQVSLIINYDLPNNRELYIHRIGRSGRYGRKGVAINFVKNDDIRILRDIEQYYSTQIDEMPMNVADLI
Sequence of U5 small nuclear ribonucleoprotein 200 kDa helicase (O75643 whole entry): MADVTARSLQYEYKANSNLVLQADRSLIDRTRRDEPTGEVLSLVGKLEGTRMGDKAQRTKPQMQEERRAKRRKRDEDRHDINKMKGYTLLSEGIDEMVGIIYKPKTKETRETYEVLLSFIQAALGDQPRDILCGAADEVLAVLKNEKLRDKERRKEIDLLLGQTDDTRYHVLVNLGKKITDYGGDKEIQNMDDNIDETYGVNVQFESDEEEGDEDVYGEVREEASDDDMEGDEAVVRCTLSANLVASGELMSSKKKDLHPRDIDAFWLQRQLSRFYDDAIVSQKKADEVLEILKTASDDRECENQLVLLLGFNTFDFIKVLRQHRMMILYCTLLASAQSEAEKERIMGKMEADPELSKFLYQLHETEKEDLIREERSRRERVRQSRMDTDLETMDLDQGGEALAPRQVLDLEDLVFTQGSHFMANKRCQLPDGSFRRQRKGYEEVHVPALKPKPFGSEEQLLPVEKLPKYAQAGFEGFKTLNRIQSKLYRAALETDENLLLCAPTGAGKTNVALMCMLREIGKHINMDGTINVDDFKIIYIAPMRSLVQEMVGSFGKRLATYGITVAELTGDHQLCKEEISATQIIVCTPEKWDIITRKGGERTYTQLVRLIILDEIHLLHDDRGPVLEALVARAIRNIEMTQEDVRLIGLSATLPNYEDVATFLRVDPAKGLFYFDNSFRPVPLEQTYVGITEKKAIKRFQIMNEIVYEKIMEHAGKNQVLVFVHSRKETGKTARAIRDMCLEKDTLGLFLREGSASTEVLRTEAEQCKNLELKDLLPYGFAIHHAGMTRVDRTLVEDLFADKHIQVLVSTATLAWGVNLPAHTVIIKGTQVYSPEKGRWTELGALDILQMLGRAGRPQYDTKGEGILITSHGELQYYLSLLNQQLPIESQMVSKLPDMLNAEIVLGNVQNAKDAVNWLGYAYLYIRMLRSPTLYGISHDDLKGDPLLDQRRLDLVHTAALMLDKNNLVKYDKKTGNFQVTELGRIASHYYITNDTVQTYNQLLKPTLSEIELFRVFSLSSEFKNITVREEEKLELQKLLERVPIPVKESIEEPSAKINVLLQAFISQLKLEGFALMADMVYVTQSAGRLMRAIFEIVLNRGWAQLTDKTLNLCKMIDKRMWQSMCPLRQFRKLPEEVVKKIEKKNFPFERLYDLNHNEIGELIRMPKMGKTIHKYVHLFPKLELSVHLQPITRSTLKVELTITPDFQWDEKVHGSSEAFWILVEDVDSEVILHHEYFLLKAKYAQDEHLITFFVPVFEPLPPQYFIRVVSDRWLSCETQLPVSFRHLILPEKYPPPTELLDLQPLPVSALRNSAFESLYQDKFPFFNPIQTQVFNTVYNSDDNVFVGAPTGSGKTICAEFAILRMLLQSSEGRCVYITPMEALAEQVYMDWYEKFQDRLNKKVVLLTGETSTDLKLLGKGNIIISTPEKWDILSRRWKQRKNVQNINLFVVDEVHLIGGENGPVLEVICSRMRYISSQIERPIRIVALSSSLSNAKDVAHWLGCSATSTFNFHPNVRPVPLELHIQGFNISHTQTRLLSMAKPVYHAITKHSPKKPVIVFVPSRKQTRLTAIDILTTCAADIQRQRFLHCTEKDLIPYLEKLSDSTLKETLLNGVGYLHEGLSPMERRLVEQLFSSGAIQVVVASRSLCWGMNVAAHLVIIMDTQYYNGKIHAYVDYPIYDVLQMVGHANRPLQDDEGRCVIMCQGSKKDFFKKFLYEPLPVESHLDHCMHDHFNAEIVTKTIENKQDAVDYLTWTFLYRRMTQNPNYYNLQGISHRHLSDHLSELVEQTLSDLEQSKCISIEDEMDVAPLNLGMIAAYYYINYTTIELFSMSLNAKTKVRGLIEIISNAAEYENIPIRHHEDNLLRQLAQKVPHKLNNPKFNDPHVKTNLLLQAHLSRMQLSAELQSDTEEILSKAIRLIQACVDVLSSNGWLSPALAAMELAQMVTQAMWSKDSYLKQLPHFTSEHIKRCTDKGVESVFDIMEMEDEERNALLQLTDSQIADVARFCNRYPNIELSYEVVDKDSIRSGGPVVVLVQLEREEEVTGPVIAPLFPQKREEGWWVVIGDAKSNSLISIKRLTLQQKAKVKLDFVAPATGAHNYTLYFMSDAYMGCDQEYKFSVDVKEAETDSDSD
Sequence of Eukaryotic initiation factor 4A-I (P60842 whole entry): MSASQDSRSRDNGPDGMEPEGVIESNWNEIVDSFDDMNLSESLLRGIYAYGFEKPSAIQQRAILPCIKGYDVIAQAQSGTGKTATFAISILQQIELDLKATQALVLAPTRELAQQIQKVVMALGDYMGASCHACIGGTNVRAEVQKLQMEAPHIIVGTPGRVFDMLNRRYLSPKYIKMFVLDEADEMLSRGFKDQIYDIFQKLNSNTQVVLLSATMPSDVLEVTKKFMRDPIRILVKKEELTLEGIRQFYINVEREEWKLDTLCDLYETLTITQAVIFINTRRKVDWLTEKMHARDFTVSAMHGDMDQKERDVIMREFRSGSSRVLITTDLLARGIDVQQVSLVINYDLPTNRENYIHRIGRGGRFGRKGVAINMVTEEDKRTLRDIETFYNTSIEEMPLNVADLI
Sequence of Eukaryotic initiation factor 4A-II (Q14240 whole entry): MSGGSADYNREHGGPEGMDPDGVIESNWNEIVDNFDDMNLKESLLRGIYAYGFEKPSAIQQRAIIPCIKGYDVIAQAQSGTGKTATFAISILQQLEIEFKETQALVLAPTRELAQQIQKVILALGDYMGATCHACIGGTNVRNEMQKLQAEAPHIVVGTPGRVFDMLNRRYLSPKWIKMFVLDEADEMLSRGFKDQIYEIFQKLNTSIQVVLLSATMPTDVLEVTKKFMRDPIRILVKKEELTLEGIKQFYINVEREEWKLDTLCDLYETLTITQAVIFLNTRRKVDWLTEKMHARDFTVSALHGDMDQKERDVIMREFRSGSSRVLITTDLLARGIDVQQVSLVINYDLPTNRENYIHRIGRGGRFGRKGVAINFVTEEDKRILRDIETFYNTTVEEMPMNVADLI

Take `Cc1c(C(=O)N2CCN(C(=O)c3ccc(Br)cc3)[C@@H](c3ccc(Cl)cc3)C2)cnn1-c1cccc(C#N)c1`: the IC50 is > 100 µM in experiment [1]; 0.26 µM in experiment [3]; > 100 µM in experiment [4]; > 100 µM in [7]; > 100 µM in [11]. Besides, the fold change (FC) in experiment [2] was 2.72; in [10] it was 3.69. Moreover, the results for the K in [5] and in experiment [9] were 1.6 ×10⁴ /M/s and 6.9 ×10⁻⁴ /s, respectively. The T1/2 in experiment [6] worked out at 16.8 min. The Kd in experiment [8] came out at 0.043 µM.

The term IC50 denotes the midpoint of a concentration-inhibition curve. By Kd is commonly meant a measure of binding affinity in units of concentration.
